Experiment [1] is described as follows: reducers of endogenous Her2 protein level, primary screen, SKBR3 breast tumor cells, AlphaScreen, ATP viability (AID 461;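 active = Her2 level under about 52% in both replicate screens, with viability over 70% of control, limit read from the data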;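 for Her2 level: lower value means less Her2 protein in the cells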;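 for viability: percent of carrier control wells set as 100% viability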). The note with it: 18-24 h, measured here: SKBR3 viability, ATP luminescence, at 10 µM.
For experiment [2], the target named is Receptor tyrosine-protein kinase erbB-2 (Homo sapiens) (UniProt P04626). The experiment is described as above. The conditions noted are these: 18-24 h, at 10 µM, stronger effect = lower value.
Experiment [3] is described as follows: SK-BR-3 cell growth inhibitors, pilot screen, 24 h, human (AID 572).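 Note: compound exposure lasted between 18 and 24 h rather than exactly 24 h; 100% = carrier-treated control wells.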 The note with it: SK-BR-3 viability, CellTiter-Glo luminescence, at 10 µM, stronger effect = lower value.
Experiment [4] is described as follows: growth inhibitors of H69AR lung tumor, primary screen, human, duplicate replicates (AID 580;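 active = viability at or under a set limit in both replicates, limit being median viability minus 3 SD, cut at about 48% in these data, passing the limit was not always enough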;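 note: 100% = mean luminescence of untreated wells and 0% = no signal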). The conditions noted are these: H69AR lung tumor cells viability, ATP luminescence, 72 h; at 10 µM; stronger effect = lower value.
Experiment [5] in a line: reversal of MRP1-mediated doxorubicin resistance, pilot screen, H69AR cells, doxorubicin co-treatment (AID 601;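 active = viability loss from added drug above about 55%, and viability with drug at most 40%, in both replicates, limit read from the data, passing the limit was not always enough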). The note with it: CellTiter-Glo, 72 h, at 10 µM; for differential viability (reversal): stronger effect = higher value.
Experiment [6] is described as follows: 384-well plate pilot, post-Golgi transport modulator project, inhibition of yeast transport mutant growth (AID 636; in the data active = inhibition above about 31%). The conditions noted are these: absorbance 615 nm, about 18 h, stronger effect = higher value.
Experiment [7] is described as follows: growth suppression of yeast trafficking mutant, preliminary HTS, modulators of trafficking downstream of Golgi apparatus project, 1536-format plate, OD 615 nm (AID 637; in the data active = inhibition above about 30%). The conditions noted are these: yeast transport mutant growth, absorbance 615 nm, 18 h; stronger effect = higher value.
Experiment [8] is described as follows: HUVEC growth inhibition – cell-based, human, primary screen (AID 575;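 active = viability at or below 30% in both replicate assays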;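 note: 100% = median of untreated cell wells with 0.1% DMSO on each plate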). The conditions noted are these: HUVEC proliferation, CellTiter-Glo luminescence, 72 h; at 10 µM; stronger effect = lower value. The method, boiled down: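 Test system: primary human umbilical vein endothelial cells; medium: endothelial basal medium with 2% FBS plus growth supplements; dosing: 10 µM compound only; times: 72 h treatment at 37 °C; signal: CTG luminescence; read-out: % viability relative to median vehicle-well signal on each plate; control set: vehicle and MePR control wells; plate: 384-well, collagen-coated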
In general terms: Cellular ATP, detected with luciferase, serves as a proxy for viable cell number.

The mark [9] stands for this setting: H69AR cells + 2 uM doxorubicin, measured here: viability with 2 uM doxorubicin, stronger effect = lower value.
Where [10] appears, read: H69AR cells, compound alone cytotoxicity.

Calls of active or inactive are those of the source.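 Rule for the calls, unless noted: active = viability at or below 10% of carrier control in both of two separate runs; inconclusive = viability at or below 10% in only one of the two runs; inactive = the rest.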

Consider 15 compounds from PubChem BioAssay.

Chain of Receptor tyrosine-protein kinase erbB-2 (Homo sapiens) (P04626 whole entry, looked up): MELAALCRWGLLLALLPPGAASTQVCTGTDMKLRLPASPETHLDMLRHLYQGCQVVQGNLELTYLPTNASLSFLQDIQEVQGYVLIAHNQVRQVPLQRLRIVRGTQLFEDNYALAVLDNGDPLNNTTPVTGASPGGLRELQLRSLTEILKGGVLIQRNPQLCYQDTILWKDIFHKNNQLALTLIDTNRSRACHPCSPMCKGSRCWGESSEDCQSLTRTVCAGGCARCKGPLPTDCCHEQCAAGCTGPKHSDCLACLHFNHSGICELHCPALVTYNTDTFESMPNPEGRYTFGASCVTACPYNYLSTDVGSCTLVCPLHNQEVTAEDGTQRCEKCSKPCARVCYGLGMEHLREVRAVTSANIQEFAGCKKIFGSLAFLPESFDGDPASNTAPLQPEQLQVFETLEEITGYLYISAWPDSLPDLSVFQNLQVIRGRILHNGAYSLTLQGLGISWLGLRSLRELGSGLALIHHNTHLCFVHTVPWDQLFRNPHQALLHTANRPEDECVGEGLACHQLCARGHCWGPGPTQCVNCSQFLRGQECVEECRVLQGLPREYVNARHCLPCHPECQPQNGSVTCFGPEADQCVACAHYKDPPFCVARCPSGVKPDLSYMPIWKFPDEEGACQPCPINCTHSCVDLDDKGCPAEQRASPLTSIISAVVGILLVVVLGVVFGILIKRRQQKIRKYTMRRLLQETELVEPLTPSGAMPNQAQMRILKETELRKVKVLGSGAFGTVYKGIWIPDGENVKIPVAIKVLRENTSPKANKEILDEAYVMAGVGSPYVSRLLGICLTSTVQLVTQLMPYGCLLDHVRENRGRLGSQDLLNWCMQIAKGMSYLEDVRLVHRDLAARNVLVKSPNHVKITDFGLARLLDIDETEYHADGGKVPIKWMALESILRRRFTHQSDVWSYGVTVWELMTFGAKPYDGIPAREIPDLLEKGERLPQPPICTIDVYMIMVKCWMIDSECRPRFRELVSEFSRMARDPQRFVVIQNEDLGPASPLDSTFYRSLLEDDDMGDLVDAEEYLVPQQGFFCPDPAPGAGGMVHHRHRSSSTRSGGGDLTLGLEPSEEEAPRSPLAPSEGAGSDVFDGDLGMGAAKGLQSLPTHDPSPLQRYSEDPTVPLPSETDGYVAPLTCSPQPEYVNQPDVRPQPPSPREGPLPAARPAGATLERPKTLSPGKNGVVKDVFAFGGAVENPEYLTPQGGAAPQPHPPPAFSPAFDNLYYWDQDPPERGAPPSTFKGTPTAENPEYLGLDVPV

For `CN1CCc2nc(SCCOc3ccccc3)c(C#N)cc2C1`, the viability is 150% in experiment [1]; 150% (inactive) in experiment [3]; 84.8% (inactive) in experiment [4]; 98.5% in experiment [5] (setting [9]); 84.8% in experiment [5] (setting [10]). Also, in experiment [2], the Her2 level is 25% (active). Further, the differential viability (reversal) in experiment [5] (H69AR cells + 2 uM doxorubicin) is -13.7% (inactive). Also, the inhibition is -1.69% (inactive) in experiment [6] and 0.67% (inactive) in experiment [7].

As for `COc1ccccc1-c1c(C)nn2c(N3CCC4(CC3)OCCO4)cc(C)nc12`, the viability in experiment [1] was 90%; in experiment [3], 90% (inactive); in experiment [8] it was 99.3% (inactive); in experiment [5] (setting [9]), 29.3%; in experiment [5] (setting [10]), 60%. For the same compound, in experiment [2], the Her2 level was 89% (inactive). Besides, the differential viability (reversal) in experiment [5] (H69AR cells + 2 uM doxorubicin) was 30.6% (inactive). In addition, the inhibition in experiment [6] is -1.05% (inactive); in experiment [7], -2.42% (inactive).

Take `Oc1ccccc1-c1cc(C(F)(F)C(F)F)[nH]n1`: the viability in experiment [1] is 97%; in experiment [3], 97% (inactive); in experiment [4] it was 98.3% (inactive); in experiment [5] (setting [9]), 87.1%; in experiment [5] (setting [10]) it was 98.3%. Besides, in experiment [2], the Her2 level is 93% (inactive). Further, the differential viability (reversal) in experiment [5] (H69AR cells + 2 uM doxorubicin) was 11.3% (inactive). Also, the inhibition in experiment [6] was -2.69% (inactive); in experiment [7] it was 2.83% (inactive).

Regarding `O=C(CSc1n[nH]c(-c2ccco2)n1)Nc1sc2c(c1C(=O)Nc1ccccc1)CCCC2`, the viability in experiment [1] is 99.5%; in experiment [3], 99.5% (inactive); in experiment [4], 65.9% (inactive); in experiment [5] (setting [9]), 78.9%; in experiment [5] (setting [10]), 65.9%. For the same compound, the Her2 level in experiment [2] is 99% (inactive). Besides, the differential viability (reversal) in experiment [5] (H69AR cells + 2 uM doxorubicin) was -13% (inactive). Also, the inhibition in experiment [6] was -4.42% (inactive); in experiment [7], -10.7% (inactive).

For `CCOC(=O)c1ccccc1NC(=O)c1c(O)c2ccccc2n(CC)c1=O`, the viability in experiment [1] is 89%; in experiment [3] it was 89% (inactive); in experiment [4] it was 71.3% (inactive); in experiment [5] (setting [9]), 82.3%; in experiment [5] (setting [10]), 71.3%. In addition, the Her2 level in experiment [2] was 90% (inactive). In addition, the differential viability (reversal) in experiment [5] (H69AR cells + 2 uM doxorubicin) is -11.1% (inactive). For the same compound, the inhibition in experiment [6] is -6.85% (inactive); in experiment [7], 0.16% (inactive).

Turning to `Cc1ccc2c(C)nc(Nc3nc(CSc4nnnn4-c4ccccc4)cc(=O)[nH]3)nc2c1`, the viability was 98% in experiment [1]; 98% (inactive) in experiment [3]; 48.6% (inactive) in experiment [8]; 78% in experiment [5] (setting [9]); 50.7% in experiment [5] (setting [10]). In experiment [2], the Her2 level is 80% (inactive). In addition, in experiment [5] (H69AR cells + 2 uM doxorubicin), the differential viability (reversal) is -27.3% (inactive). For the same compound, the inhibition is -5.47% (inactive) in experiment [6] and 1.31% (inactive) in experiment [7].

Consider `Cc1ccc(C(=O)/C=C/Nc2cccc(O)c2)cc1`, for which the viability in experiment [1] was 111%; in experiment [3], 111% (inactive); in experiment [4], 85.1% (inactive); in experiment [5] (setting [9]), 82.1%; in experiment [5] (setting [10]), 85.1%. Also, the Her2 level in experiment [2] is 76% (inactive). Besides, in experiment [5] (H69AR cells + 2 uM doxorubicin), the differential viability (reversal) was 3.02% (inactive). Besides, the inhibition in experiment [6] is -7.03% (inactive); in experiment [7], -1.83% (inactive).

Consider `CCOc1ccc2nc(NC(=O)C3CCCN(S(=O)(=O)c4c(C)noc4C)C3)sc2c1` (stereo not given), for which the viability in experiment [1] is 124%; in experiment [3], 124% (inactive); in experiment [8], 49.7% (inactive); in experiment [5] (setting [9]) it was 71.2%; in experiment [5] (setting [10]), 47.9%. The Her2 level in experiment [2] is 74% (inactive). Further, the differential viability (reversal) in experiment [5] (H69AR cells + 2 uM doxorubicin) is -23.4% (inactive). The inhibition in experiment [6] was 6.28% (inactive); in experiment [7], 7.5% (inactive).

On to `Cc1nc2cc(N3CCCCC3)c(NC(=O)c3cccnc3)cc2c(=O)n1Cc1ccccc1`, for which the viability in experiment [1] is 64%; in experiment [3], 64% (inactive); in experiment [4], 28.9% (active); in experiment [5] (setting [9]), 22%; in experiment [5] (setting [10]), 28.9%. Moreover, the Her2 level in experiment [2] was 67.5% (inactive). The differential viability (reversal) in experiment [5] (H69AR cells + 2 uM doxorubicin) is 6.91% (inactive). For the same compound, the inhibition in experiment [6] is 2.11% (inactive); in experiment [7], -8.33% (inactive).

Turning to `Cc1ccc(NC(=O)COS(=O)c2ccc(C)cc2)cc1` (stereo not given), the viability in experiment [1] is 97%; in experiment [3], 97% (inactive); in experiment [8], 69% (inactive); in experiment [5] (setting [9]) it was 41.3%; in experiment [5] (setting [10]), 38.6%. Besides, in experiment [2], the Her2 level was 95.5% (inactive). Further, the differential viability (reversal) in experiment [5] (H69AR cells + 2 uM doxorubicin) was -2.71% (inactive). Besides, the inhibition is -1.69% (inactive) in experiment [6] and -0.63% (inactive) in experiment [7].

On to `O=C(Cn1nc(-c2ccc(Cl)cc2)ccc1=O)NCCCN1CCN(Cc2ccccc2)CC1`, for which the viability in experiment [1] was 75%; in experiment [3] it was 75% (inactive); in experiment [4], 90.1% (inactive); in experiment [5] (setting [9]) it was 93.4%; in experiment [5] (setting [10]), 90.1%. Further, the Her2 level in experiment [2] is 106% (inactive). Moreover, the differential viability (reversal) in experiment [5] (H69AR cells + 2 uM doxorubicin) was -3.28% (inactive). For the same compound, the inhibition was -0.26% (inactive) in experiment [6] and -3.55% (inactive) in experiment [7].

For `O=C(Nc1ccc(S(=O)(=O)N2CCCCCC2)cc1)c1ccco1`, the viability in experiment [1] was 94.5%; in experiment [3], 94.5% (inactive); in experiment [4] it was 97.1% (inactive); in experiment [5] (setting [9]) it was 94.3%; in experiment [5] (setting [10]), 97.1%. In experiment [2], the Her2 level was 89.5% (inactive). Also, the differential viability (reversal) in experiment [5] (H69AR cells + 2 uM doxorubicin) is 2.81% (inactive). For the same compound, the inhibition was -1.17% (inactive) in experiment [6] and 6.07% (inactive) in experiment [7].

`Cc1cc(O)c(-c2cc(C(=O)Nc3ccc(S(=O)(=O)N4CCOCC4)cc3)[nH]n2)cc1C`: the viability in experiment [1] was 120%; in experiment [3] it was 120% (inactive); in experiment [4], 37.6% (active); in experiment [5] (setting [9]) it was 59.2%; in experiment [5] (setting [10]) it was 37.6%. In experiment [2], the Her2 level is 41% (active). Further, the differential viability (reversal) in experiment [5] (H69AR cells + 2 uM doxorubicin) was -21.6% (inactive). Moreover, the inhibition is -5.14% (inactive) in experiment [6] and -5.08% (inactive) in experiment [7].

With `CSc1nc(N2CCOCC2)c2c(c1C#N)CCCCC2`, the viability in experiment [1] is 112%; in experiment [3], 112% (inactive); in experiment [4], 86.8% (inactive); in experiment [5] (setting [9]), 73.9%; in experiment [5] (setting [10]) it was 86.8%. Moreover, the Her2 level in experiment [2] is 96% (inactive). In addition, the differential viability (reversal) in experiment [5] (H69AR cells + 2 uM doxorubicin) was 12.9% (inactive). The inhibition is 0.79% (inactive) in experiment [6] and 17.9% (inactive) in experiment [7].

Consider `COc1cccc(-c2cc3nc4c(c(N5CCC6(CC5)OCCO6)n3n2)CCCC4)c1`, for which the viability in experiment [1] is 124%; in experiment [3], 124% (inactive); in experiment [4] it was 58.5% (inactive); in experiment [5] (setting [9]), 61.9%; in experiment [5] (setting [10]) it was 58.5%. In addition, the Her2 level in experiment [2] was 67.5% (inactive). For the same compound, in experiment [5] (H69AR cells + 2 uM doxorubicin), the differential viability (reversal) is -3.45% (inactive). In addition, the inhibition in experiment [6] is 35.3% (active); in experiment [7], 21.6% (inactive).

One may read the viability as a read-out of living cells in per cent, often relative to untreated cells. What is called inhibition is the relative decrease from the control value, in per cent.
